The record followed here is ChEMBL document CHEMBL3763122, “Synthesis, vasorelaxant activity and 2D-QSAR study of some novel pyridazine derivatives” (Eur J Med Chem, 2016).

This test is described as follows: Vasorelaxant activity in Wistar rat thoracic aortic ring precontracted with norepinephrine hydrochloride. The test is classed as functional. To be noted: Thoracic aorta. The essentials: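 Isolated rat thoracic aortic rings held at 2 g resting tension for 2 h. Contraction to norepinephrine hydrochloride (10^-6 M) measured before and after exposure to increasing concentrations of compound. Compounds dissolved in DMSO as a 0.01 M stock. DMSO-alone controls run at matching concentrations. Doxazosin mesylate served as reference standard.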

SMILES strings stand for the structures. Structures can show the parent of a compound that is named as a salt.

A word on the IC50: it is the concentration that gives 50% inhibition. A lower IC50 goes with inhibition by little substance. `COc1ccc(-c2ccc(NN)nn2)cc1` registered a concentration for half-maximal inhibition (IC50) of 235 µM.

The compound `COc1ccc(-c2ccc(-n3nc(C)cc3C)nn2)cc1` showed an IC50 of 323 µM. Compound `COc1ccc(/C=N/Nc2ccc(-c3ccc(Cl)cc3)nn2)cc1` yielded an IC50 of 217 µM. The result for `COc1ccc(/C=N/Nc2ccc(-c3ccc(Cl)cc3)nn2)c(OC)c1` reads 205 µM; that for `NNc1ccc(-c2ccc(Cl)cc2)nn1`, 275 µM; that for `FC(F)(F)c1ccc(/C=N/Nc2ccc(-c3ccc(Cl)cc3)nn2)cc1`, 209 µM. The result for `COc1ccccc1-c1ccc(N2CCCC2)nn1` reads 284 µM. The result for `COc1ccccc1-c1ccc(-n2ccnc2)nn1` reads 205 µM; that for `COc1ccccc1-c1ccc(NN)nn1`, 279 µM; that for `Clc1ccc(-c2ccc(-n3ccnc3)nn2)cc1`, 255 µM. The compound `c1ccc(-c2ccc(-n3ccnc3)nn2)cc1` gave a concentration for half-maximal inhibition (IC50) of 273 µM.

`N#Cc1cnn(-c2ccc(-c3ccccc3)nn2)c1N` came in with an IC50 of 287 µM. Take `COc1ccccc1-c1ccc(NNC(=O)NC2CCCCC2)nn1`: 266 µM corresponded to half-maximal inhibition (IC50).

`c1ccc(-c2ccc(N3CCCC3)nn2)cc1` returned an IC50 of 235 µM.

In turn, `NNc1ccc(-c2ccccc2)nn1` had an IC50 of 206 µM. As to `COc1ccc(-c2ccc(-n3ncc(C#N)c3N)nn2)cc1`, the half-maximal inhibitory concentration (IC50) stood at 260 µM. The IC50 values of the last two compounds are within 1.5-fold of each other. Compound `O=C(NNc1ccc(-c2ccc(Cl)cc2)nn1)Nc1ccccc1` displayed an IC50 of 207 µM. The result for `CCOC(=O)c1cnn(-c2ccc(-c3ccc(Cl)cc3)nn2)c1N` reads 230 µM; that for `Cc1cc(C)n(-c2ccc(-c3ccc(Cl)cc3)nn2)n1`, 213 µM. For `COc1ccccc1-c1ccc(N/N=C/c2ccc(C(F)(F)F)cc2)nn1` the value was 248 µM; for `COc1cc2nc(N3CCN(C(=O)C4COc5ccccc5O4)CC3)nc(N)c2cc1OC` (stereo not given) [DOXAZOSIN MESYLATE], 226 µM; for `N#Cc1cnn(-c2ccc(-c3ccc(Cl)cc3)nn2)c1N`, 310 µM. In turn, `COc1ccccc1-c1ccc(N/N=C/c2cc(OC)c(OC)c(OC)c2)nn1` had an IC50 of 221 µM. This IC50 and that of the compound before are within 1.5-fold of each other. The result for `COc1ccc(/C=N/Nc2ccc(-c3ccccc3OC)nn2)c(OC)c1` reads 259 µM; that for `COc1ccccc1-c1ccc(-n2nc(C)cc2C)nn1`, 299 µM; that for `CCOC(=O)c1cnn(-c2ccc(-c3ccccc3)nn2)c1N`, 254 µM.

In turn, `Cc1cc(C)n(-c2ccc(-c3ccccc3)nn2)n1` returned a half-inhibitory concentration (IC50) of 198 µM. On to `COc1ccc(/C=N/Nc2ccc(-c3ccccc3OC)nn2)cc1`, for which half-maximal inhibition (IC50) required 200 µM. This IC50 and that of the compound before are within 1.5-fold of each other. For `CCOC(=O)c1cnn(-c2ccc(-c3ccccc3OC)nn2)c1N` the value was 225 µM.

`Clc1ccc(-c2ccc(N3CCCC3)nn2)cc1` had an IC50 of 300 µM. This IC50 and that of the compound before are within 1.5-fold of each other. For `COc1cc(/C=N/Nc2ccc(-c3ccc(Cl)cc3)nn2)cc(OC)c1OC` the value was 255 µM; for `COc1ccccc1-c1ccc(-n2ncc(C#N)c2N)nn1`, 316 µM; for `O=C(NNc1ccc(-c2ccc(Cl)cc2)nn1)NC1CCCCC1`, 177 µM. For `CCOC(=O)c1cnn(-c2ccc(-c3ccc(OC)cc3)nn2)c1N` the value was 216 µM; for `COc1ccc(-c2ccc(-n3ccnc3)nn2)cc1`, 259 µM.
